Measured values published in paper PMC6242712 (ChemMedChem, 2018).
Where two headings read alike, the source gives them in different places.

Key:
[1] = molecular target: T1, PDI (Homo sapiens, UniProt P07237); test: PDI-catalyzed insulin reduction; assay type: biochemical
[2] = system: A172 cells; test: MTT growth inhibition assay, A172; conditions: Homo sapiens, A 172, 72 h, read-out: IC50, cytotoxicity A172
[3] = system: U118MG cells; test: MTT growth inhibition assay, U118MG; conditions: Homo sapiens, U-118-MG, 72 h, read-out: IC50, cytotoxicity U118MG
[4] = system: U87MG cells; test: MTT growth inhibition assay, U87MG; conditions: for IC50: read-out: IC50, cytotoxicity U87MG; for Effect on cell growth: in words
[5] = system: NU04 cells; test: MTT growth inhibition assay, NU04; conditions: Homo sapiens, 72 h, read-out: IC50, cytotoxicity NU04
[6] = system: U87MG cells; test: MTT cell viability with or without deferoxamine; assay type: cell-based; conditions: Homo sapiens, U-87 MG, 12 h, read-out: IC50, cell viability, used alone
[7] = system: U87MG cells; test: ROS detection assay; assay type: cell-based, human; conditions: 5 μM, 24 hours; comparable to 100 μM hydrogen peroxide
Method in brief: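 Trypsinized U87MG cells were loaded in suspension with 20 μM H2DCFDA for 30 min at 37 °C, washed, plated at 20,000 cells/well, rested 30 min, then treated. Fluorescence (493/523 nm) was read at 4, 6 and 24 h. Hydrogen peroxide (500, 100, 20 μM) served as reference. Means ± standard deviation of three independent experiments.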

[8] = system: U87MG cells; test: Bru-seq nascent RNA sequencing; assay type: cell-based, human; conditions: 1 μM, 4 hours
Method in brief: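 U87MG cells plated on day 1, given fresh medium on day 5, then exposed to test compound (1 μM) or DMSO for 4 h. Bromouridine (2 mM final) labelled nascent RNA during the last 30 min. Total RNA was isolated in TRIzol, and BrU-RNA was isolated, sequenced and mapped. Genes >300 bp with mean RPKM >0.5 (7,770 genes) were ranked by fold change vs DMSO.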

[9] = molecular target: T2, GRP78 (Homo sapiens, UniProt P11021); test: DARTS assay in U87MG cell lysates, GRP78; assay type: binding; conditions: 100 μM compound, U87MG lysate
Method in brief: (§1)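 U87MG cells at 80–85% confluence were lysed on ice for 10 min (150 mM NaCl, 1% NP-40, 0.5% deoxycholate, 50 mM Tris pH 8.0) and cleared at 18,000 × g. Lysate (5 mg/ml) was incubated with 100 μM test compound or DMSO for 30 min at RT. Pronase (0, 0.005, 0.01, 0.02 μg/μL) was added for 30 min at RT and stopped with protease inhibitors on ice. 20 μg protein was Western blotted; three independent experiments.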

[10] = molecular target: T2, GRP78; test: Cellular thermal shift assay; assay type: cell-based; conditions: U87MG cells, 2 hours
Method in brief: (§2)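 U87MG cells (2 × 10^6 per 100 mm dish) were attached overnight, then treated with test compound (0.5, 1.0 or 2.0 μM) or DMSO for 2 h at 37 °C, 5% CO2. Cells were trypsinized, washed in DPBS and aliquoted. Aliquots were heated at set temperatures for 3 min, held 3 min at room temperature and freeze-thawed twice. Cleared supernatants were run on 10% SDS-PAGE and Western blotted.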

[11] = system: glioblastoma cells; test: MTT growth inhibition of 35G8 combined with Z-VAD-FMK, necrostatin-1 or NAC; assay type: cell-based, human
[12] = molecular target: T1, PDI; test: Cellular thermal shift assay; assay type: cell-based; conditions: U87MG cells, 2 hours
Method in brief: as §2

[13] = molecular target: T3, glutathione-transferase Omega 1 (GSTO1) (Homo sapiens, UniProt P78417); test: Cellular thermal shift assay; assay type: cell-based; conditions: U87MG cells, 2 hours
T3 sequence (P78417 1-241): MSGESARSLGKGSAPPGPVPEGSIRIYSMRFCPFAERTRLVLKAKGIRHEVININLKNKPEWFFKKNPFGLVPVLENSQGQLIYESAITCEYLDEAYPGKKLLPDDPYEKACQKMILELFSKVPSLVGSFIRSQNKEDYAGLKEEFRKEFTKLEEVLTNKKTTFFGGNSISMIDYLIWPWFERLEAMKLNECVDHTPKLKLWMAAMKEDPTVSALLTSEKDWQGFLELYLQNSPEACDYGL
Method in brief: as §2

[14] = molecular target: T1, PDI; test: DARTS assay in U87MG cell lysates, PDI; assay type: binding; conditions: 100 μM compound, U87MG lysate
Method in brief: as §1

[15] = system: U87MG cells; test: Western blot of protein expression; assay type: cell-based, human; conditions: 24-hour treatment
Method in brief: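 U87MG cells were treated with test compound (1 or 2 μM) or vehicle for 24 h. 50 μg protein on 10% gels (12% for LC3B, DDIT3), transferred to PVDF. GAPDH loading control; triplicate experiments.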

[16] = molecular target: T4, GSTO1 (Homo sapiens, UniProt P78417); test: DARTS assay in U87MG cell lysates, GSTO1; assay type: binding; conditions: 100 μM compound, U87MG lysate
T4 sequence (P78417 1-241): T3 sequence (P78417 1-241)
Method in brief: as §1

[17] = system: PDI; conditions: reversible PDI modulator; cited from earlier work
[18] = system: NU04 cells
[19] = system: U118MG cells
[20] = system: A172 cells
[21] = system: U87MG cells

T2 sequence (P11021 19-654): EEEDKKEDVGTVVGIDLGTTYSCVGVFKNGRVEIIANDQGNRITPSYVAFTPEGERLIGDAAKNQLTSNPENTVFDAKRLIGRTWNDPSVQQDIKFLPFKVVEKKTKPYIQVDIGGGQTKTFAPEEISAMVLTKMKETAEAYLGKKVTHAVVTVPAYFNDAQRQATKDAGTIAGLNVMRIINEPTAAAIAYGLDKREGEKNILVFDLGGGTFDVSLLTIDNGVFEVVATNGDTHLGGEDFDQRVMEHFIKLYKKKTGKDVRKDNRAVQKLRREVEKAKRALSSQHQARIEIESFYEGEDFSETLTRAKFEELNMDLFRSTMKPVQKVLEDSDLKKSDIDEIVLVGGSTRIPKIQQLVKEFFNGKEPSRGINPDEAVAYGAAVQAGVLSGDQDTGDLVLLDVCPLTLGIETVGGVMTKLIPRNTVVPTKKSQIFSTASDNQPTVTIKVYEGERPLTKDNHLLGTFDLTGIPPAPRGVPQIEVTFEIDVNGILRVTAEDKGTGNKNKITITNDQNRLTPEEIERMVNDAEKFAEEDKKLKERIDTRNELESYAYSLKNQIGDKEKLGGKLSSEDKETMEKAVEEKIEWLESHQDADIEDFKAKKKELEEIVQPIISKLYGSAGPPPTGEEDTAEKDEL
T1 sequence (P07237 18-508): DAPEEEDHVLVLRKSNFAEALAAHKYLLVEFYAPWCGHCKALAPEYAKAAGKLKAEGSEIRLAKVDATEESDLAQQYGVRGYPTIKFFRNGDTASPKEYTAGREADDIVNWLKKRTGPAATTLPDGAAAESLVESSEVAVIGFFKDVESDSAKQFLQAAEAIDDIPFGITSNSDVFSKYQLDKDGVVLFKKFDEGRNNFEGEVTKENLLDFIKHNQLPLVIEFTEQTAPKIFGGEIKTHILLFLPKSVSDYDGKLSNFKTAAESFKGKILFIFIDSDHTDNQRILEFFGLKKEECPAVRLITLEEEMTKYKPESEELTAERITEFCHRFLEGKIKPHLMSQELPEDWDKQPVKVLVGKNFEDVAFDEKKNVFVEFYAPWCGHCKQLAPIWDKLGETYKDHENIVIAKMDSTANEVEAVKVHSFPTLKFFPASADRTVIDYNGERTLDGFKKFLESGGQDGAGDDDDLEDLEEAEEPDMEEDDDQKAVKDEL

Q: With `Cn1nc(-c2ccccc2)nc2c(=O)n(C)c(=O)nc1-2` [Compound 4b, 1,6-Dimethyl-3-phenylpyrimido[5,4-e][1,2,4]triazine-5,7(1H,6H)-dione] as the compound, how does the IC50 [1] read?
A: 0.39 ± 0.03 µM

Q: And the IC50 [2]?
A: 1.8 ± 0.4 µM

Q: And the IC50 [3]?
A: 4.6 ± 0.5 µM

Q: What about the IC50 ([4]; Homo sapiens, U-87 MG, 72 h) of the same compound?
A: 3 ± 0.3 µM

Q: And the IC50 [5]?
A: 3.7 ± 1.2 µM

Q: With `Cn1nc(Cc2ccccc2)nc2c(=O)n(C)c(=O)nc1-2` [Compound 4c, 3-Benzyl-1,6-dimethylpyrimido[5,4-e][1,2,4]triazine-5,7(1H,6H)-dione] as the compound, how does the IC50 [1] read?
A: 0.33 ± 0.04 µM

Q: What about the IC50 [2] of the same compound?
A: 8.2 ± 2.5 µM

Q: What about the IC50 [3] of the same compound?
A: 24 ± 7.4 µM

Q: What about the IC50 ([4]; Homo sapiens, U-87 MG, 72 h) of the same compound?
A: 12.7 ± 3.7 µM

Q: And the IC50 [5]?
A: > 30 µM

Q: For `COc1ccc(-c2nc3c(=O)n(C)c(=O)nc-3n(C)n2)cc1` [Compound 4d, 3-(4-Methoxyphenyl)-1,6-dimethylpyrimido[5,4-e][1,2,4]triazine-5,7(1H,6H)-dione], which IC50 [1] is on record?
A: 0.36 ± 0.05 µM

Q: And the IC50 [2]?
A: 1.5 ± 0.4 µM

Q: And the IC50 [3]?
A: 3.9 ± 0.6 µM

Q: What about the IC50 ([4]; Homo sapiens, U-87 MG, 72 h) of the same compound?
A: 1.2 ± 0.2 µM

Q: And the IC50 [5]?
A: 0.86 ± 0.04 µM

Q: With `COc1cccc(-c2nc3c(=O)n(C)c(=O)nc-3n(C)n2)c1` [Compound 4e, 3-(3-Methoxyphenyl)-1,6-dimethylpyrimido[5,4-e][1,2,4]triazine-5,7(1H,6H)-dione] as the compound, how does the IC50 [1] read?
A: 0.32 ± 0.01 µM

Q: What about the IC50 [2] of the same compound?
A: 1.5 ± 0.1 µM

Q: What about the IC50 [3] of the same compound?
A: 2.4 ± 0.6 µM

Q: And the IC50 ([4]; Homo sapiens, U-87 MG, 72 h)?
A: 1.1 ± 0.2 µM

Q: What about the IC50 [5] of the same compound?
A: 0.76 ± 0.22 µM

Q: What does the source list for `Cn1nc(-c2ccc([N+](=O)[O-])cc2)nc2c(=O)n(C)c(=O)nc1-2` [Compound 4f, 1,6-Dimethyl-3-(4-nitrophenyl)pyrimido[5,4-e][1,2,4]triazine-5,7(1H,6H)-dione]?
A: IC50 [1]: 0.24 ± 0.04 µM; IC50 [2]: 1.1 ± 0.2 µM; IC50 [3]: 6.2 ± 1.6 µM; IC50 ([4]; Homo sapiens, U-87 MG, 72 h): 1.8 ± 0.7 µM; IC50 [5]: 4.9 ± 1.2 µM

Q: For `COc1ccc(-c2nn(C)c3nc(=O)n(C)c(=O)c-3[n+]2[O-])cc1` [Compound 5d, 3-(4-Methoxyphenyl)-1,6-dimethyl-5,7-dioxo-1,5,6,7-tetrahydropyrimido[5,4-e][1,2,4]triazine 4-oxide], which IC50 [1] is on record?
A: 0.42 ± 0.07 µM

Q: What about the IC50 [2] of the same compound?
A: 1.7 ± 0.1 µM

Q: And the IC50 [3]?
A: 4.3 ± 0.1 µM

Q: What about the IC50 ([4]; Homo sapiens, U-87 MG, 72 h) of the same compound?
A: 1.9 ± 0.7 µM

Q: And the IC50 [5]?
A: 1.5 ± 0.7 µM

Q: Which IC50 [6] does the source give for `Cc1nc2c(=O)n(C)c(=O)nc-2n(C)n1` [Compound 35G8, 1,3,6-Trimethylpyrimido[5,4-e][1,2,4]triazine-5,7(1H,6H)-dione] here?
A: 2.2 ± 0.7 µM

Q: What about the IC50 [1] of the same compound?
A: 0.17 ± 0.01 µM

Q: What about the IC50 [2] of the same compound?
A: 2 ± 0.6 µM

Q: What about the ROS induction [7] of the same compound?
A: maximal ROS induction

Q: What about the IC50 [3] of the same compound?
A: 3.9 ± 0.1 µM

Q: And the CHAC1 transcription [8]?
A: 46 fold increase

Q: And the DDIT3 transcription [8]?
A: 4 fold increase

Q: What about the EGR1 transcription [8] of the same compound?
A: −5.65 fold change

Q: And the HSPA5 transcription [8]?
A: 8 fold increase

Q: What about the IRS2 transcription [8] of the same compound?
A: 12 fold increase

Q: What about the ITGA3 transcription [8] of the same compound?
A: −3.89 fold change

Q: What about the TMEM74 transcription [8] of the same compound?
A: 28 fold increase

Q: What about the TRIB3 transcription [8] of the same compound?
A: 23 fold increase

Q: And the TXN expression [8]?
A: 2 fold increase

Q: What about the TXNIP expression [8] of the same compound?
A: 7.4 fold decrease

Q: And the TXNIP transcription [8]?
A: −7.40 fold change

Q: And the TXNRD1 expression [8]?
A: 9 fold increase

Q: And the “Effect on degradation of GRP78 (DARTS)” value [9]?
A: no effect

Q: And the “Effect on thermal stability of GRP78 (CETSA)” value [10]?
A: little effect

Q: And the IC50 ([4]; Homo sapiens, U-87 MG, 72 h)?
A: 1.1 ± 0.2 µM

Q: What about the “Effect of N-acetyl-cysteine (NAC) on cytotoxicity of 35G8” value ([11]; NAC added at the same time as 35G8) of the same compound?
A: did not affect

Q: And the “Protection from 35G8-induced cell death by necrostatin-1 pretreatment” value ([11]; Necrostatin-1 added 1 hour prior to 35G8)?
A: did not protect

Q: What about the “Protection from 35G8-induced cell death by Z-VAD-FMK pretreatment” value ([11]; Z-VAD-FMK added 1 hour prior to 35G8) of the same compound?
A: did not protect

Q: And the “Effect on thermal stability of PDI (CETSA)” value [12]?
A: destabilized

Q: And the IC50 [5]?
A: 0.8 ± 0.2 µM

Q: And the “Effect on thermal stability of GSTO1 (CETSA)” value [13]?
A: stabilize

Q: What about the “Protection of PDI from pronase proteolysis (DARTS)” value [14] of the same compound?
A: protected

Q: And the “Cleaved LC3B expression” value ([15]; 2 μM)?
A: increased significantly

Q: And the DDIT3 protein expression ([15]; 2 μM)?
A: increased

Q: What about the “Expression of ATG3, ATG5, ATG7 and beclin 1” value ([15]; 2 μM) of the same compound?
A: did not change

Q: What about the “GRP78 (HSPA5) protein expression” value ([15]; 2 μM) of the same compound?
A: increased

Q: What about the HMOX1 protein expression ([15]; 1 or 2 μM) of the same compound?
A: parallel increases

Q: And the SLC7A11 protein expression ([15]; 1 or 2 μM)?
A: parallel increases

Q: And the “Effect on degradation of GSTO1 (DARTS)” value [16]?
A: no effect

Q: Which EC50 [17] does the source give for `O=C(C1CC1)N1CCN(Cn2sc3ccccc3c2=O)CC1` [LOC14] here?
A: 0.5 µM

Q: With `Cn1ncnc2c(=O)n(C)c(=O)nc1-2` [NC72] as the compound, how does the IC50 ([4]; MTT, 72 hours) read?
A: 0.5 ± 0.1 µM

Q: Which “Effect on cell growth” value ([4]; MTT) does the source give for `Cn1c(=O)[nH]c2nncnc2c1=O` [NC75] here?
A: little effect on cell growth

Q: And the IC50 ([4]; MTT, 72 hours)?
A: > 100 µM

Q: Which results are given for `Cc1nn(C)c2nc(=O)n(C)c(=O)c-2[n+]1[O-]` [NC79]?
A: Effect on cell growth ([4]; MTT): little effect on cell growth; IC50 ([4]; MTT, 72 hours): > 100 µM

Q: For PACMA31, which IC50 [18] is on record?
A: 0.4 ± 0.1 µM

Q: And the IC50 [19]?
A: 0.28 ± 0.04 µM

Q: What about the IC50 [20] of the same compound?
A: 0.12 ± 0.1 µM

Q: And the “Effect on degradation of GRP78 (DARTS)” value [9]?
A: no effect

Q: And the IC50 [21]?
A: 0.13 ± 0.07 µM

Q: And the “Protection of PDI from pronase proteolysis (DARTS)” value [14]?
A: protected

Q: And the “Effect on degradation of GSTO1 (DARTS)” value [16]?
A: no effect
